Assay results published in ChEMBL document CHEMBL1141362, “Synthesis and solid-phase purification of anthranilic sulfonamides as CCK-2 ligands” (Bioorg Med Chem Lett, 2007).
pKi: −log10 of the molar value.

Tests used:
[1] = Metabolic stability in human liver microsomes after 30 mins; format: ADME, Microsome; settings: read-out: Stability
How it was run: (§1)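 Compound incubated with human or rat liver microsomes to assess stability toward CYP450 oxidation. The read-out is percent of parent compound remaining after 30 min.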

[2] = Metabolic stability in rat liver microsomes after 30 mins; format: ADME, Microsome; settings: read-out: Stability; how it was run: as §1
[3] = target: T1, Gastrin/cholecystokinin type B receptor (Homo sapiens, UniProt P32239); assay: Displacement of [125I]CCK-8S from CCK2 receptor
T1 sequence (P32239 whole entry): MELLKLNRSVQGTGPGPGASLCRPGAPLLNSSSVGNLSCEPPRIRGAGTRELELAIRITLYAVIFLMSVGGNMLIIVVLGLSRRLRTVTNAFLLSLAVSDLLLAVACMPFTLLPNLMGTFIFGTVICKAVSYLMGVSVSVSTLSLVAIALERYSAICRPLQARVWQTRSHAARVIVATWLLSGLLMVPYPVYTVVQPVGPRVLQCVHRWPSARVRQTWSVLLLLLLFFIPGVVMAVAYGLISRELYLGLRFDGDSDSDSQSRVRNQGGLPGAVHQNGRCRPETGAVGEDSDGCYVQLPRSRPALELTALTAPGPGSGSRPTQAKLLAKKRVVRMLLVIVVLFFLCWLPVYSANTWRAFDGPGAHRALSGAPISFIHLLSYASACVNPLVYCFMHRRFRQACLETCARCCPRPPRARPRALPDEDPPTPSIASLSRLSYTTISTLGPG
How it was run: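 Apparent antagonist equilibrium dissociation constant, reported as its negative logarithm, derived by the Cheng–Prusoff method from the concentration displacing 50% of 125I-CCK-8S (pIC50). Values are ±0.3 log units unless stated otherwise.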

[4] = target: T2, Cholecystokinin receptor type A (Homo sapiens, UniProt P32238); assay: Binding affinity to CCK1 receptor
T2 sequence (P32238 whole entry): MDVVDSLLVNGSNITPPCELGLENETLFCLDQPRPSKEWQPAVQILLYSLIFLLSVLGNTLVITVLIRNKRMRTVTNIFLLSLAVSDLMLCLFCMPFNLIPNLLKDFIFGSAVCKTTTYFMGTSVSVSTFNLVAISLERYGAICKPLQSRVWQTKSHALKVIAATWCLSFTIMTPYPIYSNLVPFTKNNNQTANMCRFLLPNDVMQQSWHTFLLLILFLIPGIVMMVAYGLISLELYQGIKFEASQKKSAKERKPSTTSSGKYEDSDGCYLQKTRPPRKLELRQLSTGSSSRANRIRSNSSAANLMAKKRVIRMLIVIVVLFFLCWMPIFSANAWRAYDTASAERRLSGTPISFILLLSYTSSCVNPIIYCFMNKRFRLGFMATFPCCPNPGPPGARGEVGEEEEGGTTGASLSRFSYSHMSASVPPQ

COC(=O)c1sccc1S(=O)(=O)Nc1cc(Br)ccc1C(=O)N1CCCCC1
remaining at 0.5 h [1]: 3% | remaining at 0.5 h [2]: 37% | pKi [3]: 5.80

O=C(c1ccc(Br)cc1NS(=O)(=O)c1ccc2c(c1)OCCCO2)N1CCCCC1
remaining at 0.5 h [1]: 41% | remaining at 0.5 h [2]: 9% | pKi [3]: 5.60

O=C(c1cc(Cl)ccc1NS(=O)(=O)c1cccc2nsnc12)N1CCCCC1
pKi [4]: < 5.00

COC(=O)c1cc(S(=O)(=O)Nc2cc(Br)ccc2C(=O)N2CCCCC2)oc1C
remaining at 0.5 h [1]: 10% | remaining at 0.5 h [2]: 100% | pKi [3]: 5.30

COC(=O)c1csc(S(=O)(=O)Nc2cc(Br)ccc2C(=O)N2CCCCC2)c1OC
remaining at 0.5 h [1]: 0% | remaining at 0.5 h [2]: 0% | pKi [3]: 5.30

O=C(c1ccc(Br)cc1NS(=O)(=O)c1c(F)cccc1F)N1CCCCC1
remaining at 0.5 h [1]: 77% | remaining at 0.5 h [2]: 78% | pKi [3]: 6.30

COC(=O)c1c(C)oc(C)c1S(=O)(=O)Nc1cc(Br)ccc1C(=O)N1CCCCC1
remaining at 0.5 h [1]: 0% | remaining at 0.5 h [2]: 11% | pKi [3]: 6.30

O=C(NCc1ccc(S(=O)(=O)Nc2cc(Br)ccc2C(=O)N2CCCCC2)s1)c1ccccc1
remaining at 0.5 h [1]: 0% | remaining at 0.5 h [2]: 0% | pKi [3]: 5.20

Cc1ccc(S(=O)(=O)Nc2cc(Br)ccc2C(=O)N2CCCCC2)cc1[N+](=O)[O-]
remaining at 0.5 h [1]: 3% | remaining at 0.5 h [2]: 25% | pKi [3]: 5.70

Cc1nnc(-c2cccc(S(=O)(=O)Nc3cc(Br)ccc3C(=O)N3CCCCC3)c2)o1
remaining at 0.5 h [1]: 0% | remaining at 0.5 h [2]: 66% | pKi [3]: 5.10

CSc1nccc(-c2ccc(S(=O)(=O)Nc3cc(Br)ccc3C(=O)N3CCCCC3)s2)n1
remaining at 0.5 h [1]: 63% | remaining at 0.5 h [2]: 39% | pKi [3]: 5.50

Cc1nc(-c2ccc(S(=O)(=O)Nc3cc(Br)ccc3C(=O)N3CCCCC3)s2)cs1
remaining at 0.5 h [1]: 5% | remaining at 0.5 h [2]: 47% | pKi [3]: 5.40

O=C(c1ccc(Br)cc1NS(=O)(=O)c1ccc2nsnc2c1)N1CCCCC1
remaining at 0.5 h [1]: 13% | remaining at 0.5 h [2]: 23% | pKi [3]: 5.30

O=C(c1ccc(Br)cc1NS(=O)(=O)c1cccc2nsnc12)N1CCCCC1
remaining at 0.5 h [1]: 0% | remaining at 0.5 h [2]: 29%

Cc1c(S(=O)(=O)Nc2cc(Br)ccc2C(=O)N2CCCCC2)cnn1-c1ccccc1
remaining at 0.5 h [1]: 85% | remaining at 0.5 h [2]: 30% | pKi [3]: 5.10

O=C(c1ccc(Br)cc1NS(=O)(=O)c1c(Cl)nc2sccn12)N1CCCCC1
remaining at 0.5 h [1]: 7% | remaining at 0.5 h [2]: 100% | pKi [3]: 5.80

COC(=O)c1sc(C(F)(F)F)c(-c2ccccc2)c1S(=O)(=O)Nc1cc(Br)ccc1C(=O)N1CCCCC1
remaining at 0.5 h [1]: 0% | remaining at 0.5 h [2]: 0% | pKi [3]: 5.10

O=C(c1ccc(Br)cc1NS(=O)(=O)c1csc2ccccc12)N1CCCCC1
remaining at 0.5 h [1]: 23% | remaining at 0.5 h [2]: 19% | pKi [3]: 5.50

N#Cc1cccc(S(=O)(=O)Nc2cc(Br)ccc2C(=O)N2CCCCC2)c1
remaining at 0.5 h [1]: 7% | remaining at 0.5 h [2]: 100% | pKi [3]: 5.30

O=C(c1ccc(Br)cc1NS(=O)(=O)c1ccc(C(F)(F)F)cc1Cl)N1CCCCC1
remaining at 0.5 h [1]: 44% | remaining at 0.5 h [2]: 49% | pKi [3]: 6.20

O=C(c1ccc(Br)cc1NS(=O)(=O)c1ccc(-c2cc(C(F)(F)F)on2)s1)N1CCCCC1
remaining at 0.5 h [1]: 89% | remaining at 0.5 h [2]: 87% | pKi [3]: 5.30

O=C(c1ccc(Br)cc1NS(=O)(=O)c1sc(Cl)cc1Br)N1CCCCC1
remaining at 0.5 h [1]: 2% | remaining at 0.5 h [2]: 68% | pKi [3]: 6.10
